{
  "source": "ChEMBL document CHEMBL3603808",
  "about": "“Discovery and structure of a new inhibitor scaffold of the autophagy initiating kinase ULK1” (Bioorg Med Chem, 2015)",
  "key": {"[1]": {"biological_target": "Tyrosine-protein kinase JAK2 (Homo sapiens) (UniProt O60674)", "assay": "Inhibition of JAK2 (unknown origin) at 2 uM by radioactive filter-binding assay", "outline": "(§1)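 Panel profiling of one compound against 50 kinases, carried out in duplicate at the International Centre for Protein Kinase Profiling. Radioactive filter-binding format.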"}, "[2]": {"biological_target": "Serine/threonine-protein kinase D1 (Homo sapiens) (UniProt Q15139)", "sequence (Q15139 whole entry)": "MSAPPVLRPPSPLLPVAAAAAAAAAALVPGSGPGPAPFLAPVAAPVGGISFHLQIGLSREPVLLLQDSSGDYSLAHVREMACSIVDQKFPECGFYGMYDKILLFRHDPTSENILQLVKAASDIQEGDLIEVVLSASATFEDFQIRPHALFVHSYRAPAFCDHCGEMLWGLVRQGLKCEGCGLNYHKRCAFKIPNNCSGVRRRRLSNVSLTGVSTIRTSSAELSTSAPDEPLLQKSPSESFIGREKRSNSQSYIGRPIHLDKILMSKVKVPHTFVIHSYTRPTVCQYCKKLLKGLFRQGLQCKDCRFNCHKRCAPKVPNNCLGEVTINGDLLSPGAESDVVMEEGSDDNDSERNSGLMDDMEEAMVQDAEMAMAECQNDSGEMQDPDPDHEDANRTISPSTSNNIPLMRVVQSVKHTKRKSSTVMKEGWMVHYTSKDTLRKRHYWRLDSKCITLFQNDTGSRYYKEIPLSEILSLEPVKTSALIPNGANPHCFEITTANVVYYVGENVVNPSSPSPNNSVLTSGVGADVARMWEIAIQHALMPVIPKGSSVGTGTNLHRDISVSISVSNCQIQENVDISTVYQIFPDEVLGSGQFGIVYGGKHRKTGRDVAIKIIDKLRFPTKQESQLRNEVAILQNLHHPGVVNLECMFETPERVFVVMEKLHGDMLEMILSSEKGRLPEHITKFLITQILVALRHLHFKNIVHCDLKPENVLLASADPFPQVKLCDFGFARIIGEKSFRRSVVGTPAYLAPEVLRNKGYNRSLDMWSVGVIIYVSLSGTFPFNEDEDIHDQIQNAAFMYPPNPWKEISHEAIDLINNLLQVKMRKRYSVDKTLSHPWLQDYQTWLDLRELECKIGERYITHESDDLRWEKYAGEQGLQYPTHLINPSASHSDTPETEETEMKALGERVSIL", "assay": "Inhibition of PKD1 (unknown origin) at 2 uM by radioactive filter-binding assay", "outline": "as §1"}, "HeLa": {"test_system": "HeLa", "assay": "Inhibition of autophagy in human HeLa cells assessed as induction of LC3-I protein accumulation at 4 uM incubated for 24 hrs by immunoblotting method", "assay_type": "functional, cell-based", "outline": "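HeLa cells were grown in DMEM with 10% FBS to about 50% confluency, then given 4 µM compound or DMSO for 24 h. Cold-PBS wash, lysis in TBS pH 7.6 with 1% Triton-X, 0.2% SDS and protease/phosphatase inhibitors. Lysates were protein-normalized and immunoblotted for LC3-I/LC3-II, with actin as loading control.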"}, "[3]": {"biological_target": "Calcium/calmodulin-dependent protein kinase kinase 2 (Homo sapiens) (UniProt Q96RR4)", "assay": "Inhibition of CAMKKB (unknown origin) at 2 uM by radioactive filter-binding assay", "outline": "as §1"}, "[4]": {"biological_target": "High affinity nerve growth factor receptor (Homo sapiens) (UniProt P04629)", "sequence (P04629 33-796 limits assumed)": "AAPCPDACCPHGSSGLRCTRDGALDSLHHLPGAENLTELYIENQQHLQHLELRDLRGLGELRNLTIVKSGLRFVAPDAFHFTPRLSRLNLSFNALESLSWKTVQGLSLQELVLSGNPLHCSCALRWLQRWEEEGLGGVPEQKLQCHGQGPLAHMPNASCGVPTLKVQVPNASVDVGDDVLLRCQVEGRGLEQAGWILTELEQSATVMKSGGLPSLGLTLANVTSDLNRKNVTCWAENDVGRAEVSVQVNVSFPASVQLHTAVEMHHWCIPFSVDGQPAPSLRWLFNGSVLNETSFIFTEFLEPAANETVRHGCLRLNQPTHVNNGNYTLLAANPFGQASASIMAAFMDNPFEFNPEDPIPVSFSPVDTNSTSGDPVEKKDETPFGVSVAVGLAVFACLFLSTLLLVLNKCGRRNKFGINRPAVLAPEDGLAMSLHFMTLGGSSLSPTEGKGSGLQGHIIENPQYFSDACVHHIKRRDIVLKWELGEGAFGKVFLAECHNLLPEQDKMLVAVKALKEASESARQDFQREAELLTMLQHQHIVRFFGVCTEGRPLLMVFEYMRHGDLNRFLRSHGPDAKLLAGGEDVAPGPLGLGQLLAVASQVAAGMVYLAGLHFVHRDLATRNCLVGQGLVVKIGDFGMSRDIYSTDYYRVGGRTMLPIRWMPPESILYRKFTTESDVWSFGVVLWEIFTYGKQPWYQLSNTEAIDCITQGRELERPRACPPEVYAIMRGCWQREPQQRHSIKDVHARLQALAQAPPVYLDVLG", "assay": "Inhibition of TRKA (unknown origin) at 2 uM by radioactive filter-binding assay", "outline": "as §1"}, "[5]": {"biological_target": "T1, Serine/threonine-protein kinase ULK1 (Homo sapiens, UniProt O75385)", "T1 sequence (O75385 whole entry)": "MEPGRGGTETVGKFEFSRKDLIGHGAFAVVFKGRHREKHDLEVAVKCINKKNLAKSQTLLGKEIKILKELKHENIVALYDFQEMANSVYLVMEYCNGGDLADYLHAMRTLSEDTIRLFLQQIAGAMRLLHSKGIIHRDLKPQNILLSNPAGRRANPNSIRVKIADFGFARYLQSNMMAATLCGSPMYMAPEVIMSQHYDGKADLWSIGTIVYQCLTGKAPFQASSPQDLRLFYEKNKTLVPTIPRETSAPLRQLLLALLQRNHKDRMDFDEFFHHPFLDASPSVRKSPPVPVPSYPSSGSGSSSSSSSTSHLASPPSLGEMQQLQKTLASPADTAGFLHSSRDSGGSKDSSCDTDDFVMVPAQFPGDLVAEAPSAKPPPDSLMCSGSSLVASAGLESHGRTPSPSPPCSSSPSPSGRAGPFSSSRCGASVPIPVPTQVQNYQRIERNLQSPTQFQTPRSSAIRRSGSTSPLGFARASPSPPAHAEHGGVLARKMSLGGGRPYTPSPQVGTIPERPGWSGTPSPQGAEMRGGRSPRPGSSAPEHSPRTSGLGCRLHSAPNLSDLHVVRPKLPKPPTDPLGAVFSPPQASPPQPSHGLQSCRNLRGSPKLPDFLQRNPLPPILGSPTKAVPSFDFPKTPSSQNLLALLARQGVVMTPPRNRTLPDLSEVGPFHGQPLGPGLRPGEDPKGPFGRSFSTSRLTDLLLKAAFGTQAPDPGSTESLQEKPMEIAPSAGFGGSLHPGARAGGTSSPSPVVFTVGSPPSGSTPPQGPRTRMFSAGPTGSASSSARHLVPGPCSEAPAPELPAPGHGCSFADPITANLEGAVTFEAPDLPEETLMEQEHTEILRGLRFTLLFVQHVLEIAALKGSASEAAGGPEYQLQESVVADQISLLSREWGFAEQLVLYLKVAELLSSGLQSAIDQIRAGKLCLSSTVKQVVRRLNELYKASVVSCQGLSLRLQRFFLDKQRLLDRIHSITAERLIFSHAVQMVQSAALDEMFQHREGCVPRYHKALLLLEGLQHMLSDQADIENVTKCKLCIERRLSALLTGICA", "assay": "Inhibition of SUMO-tagged ULK1 (unknown origin) kinase domain expressed in KRX cells using [32P]-gamma-ATP and myelin basic protein substrate incubated for 7 mins", "assay_type": "cell-based", "outline": "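Enzyme at 5 nM with 50 µM cold ATP, 0.05 µCi/µl 32P-γ-ATP and 20 µM myelin basic protein as substrate. Reactions were spotted onto nitrocellulose, washed three times in 1% phosphoric acid, dried and imaged by phosphorimager. IC50 from curve fitting; duplicate.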"}, "[6]": {"biological_target": "Mitogen-activated protein kinase kinase kinase 7 (Homo sapiens) (UniProt O43318)", "sequence (O43318 whole entry)": "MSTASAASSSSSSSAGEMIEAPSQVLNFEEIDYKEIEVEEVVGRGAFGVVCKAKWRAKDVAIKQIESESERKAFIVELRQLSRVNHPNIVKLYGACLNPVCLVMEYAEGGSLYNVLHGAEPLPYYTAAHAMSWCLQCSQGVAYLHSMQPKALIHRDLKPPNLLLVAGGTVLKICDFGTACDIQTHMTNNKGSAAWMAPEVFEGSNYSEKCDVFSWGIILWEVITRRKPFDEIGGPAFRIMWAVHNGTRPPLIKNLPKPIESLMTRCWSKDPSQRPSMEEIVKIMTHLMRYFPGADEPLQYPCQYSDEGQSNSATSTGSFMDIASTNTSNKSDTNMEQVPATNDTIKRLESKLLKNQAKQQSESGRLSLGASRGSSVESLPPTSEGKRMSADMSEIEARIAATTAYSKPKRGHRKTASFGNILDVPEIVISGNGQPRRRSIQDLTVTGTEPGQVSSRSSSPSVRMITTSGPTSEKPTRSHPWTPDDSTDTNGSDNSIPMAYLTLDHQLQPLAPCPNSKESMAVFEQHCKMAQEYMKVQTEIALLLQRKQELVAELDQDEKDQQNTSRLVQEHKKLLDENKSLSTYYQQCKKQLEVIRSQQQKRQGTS", "assay": "Inhibition of TAK1 (unknown origin) at 2 uM by radioactive filter-binding assay", "outline": "as §1"}, "[7]": {"biological_target": "Tyrosine-protein kinase SYK (Homo sapiens) (UniProt P43405)", "assay": "Inhibition of SYK (unknown origin) at 2 uM by radioactive filter-binding assay", "outline": "as §1"}, "[8]": {"biological_target": "MAP/microtubule affinity-regulating kinase 3 (Homo sapiens) (UniProt P27448)", "assay": "Inhibition of MARK3 (unknown origin) at 250 nM by radioactive filter-binding assay", "outline": "as §1"}, "[9]": {"biological_target": "Serine/threonine-protein kinase TBK1 (Homo sapiens) (UniProt Q9UHD2)", "assay": "Inhibition of TBK1 (unknown origin) at 250 nM by radioactive filter-binding assay", "outline": "as §1"}, "[10]": {"biological_target": "Interleukin-1 receptor-associated kinase 4 (Homo sapiens) (UniProt Q9NWZ3)", "assay": "Inhibition of IRAK4 (unknown origin) at 250 nM by radioactive filter-binding assay", "outline": "as §1"}, "[11]": {"biological_target": "AMP-activated protein kinase, AMPK (Homo sapiens) (UniProt P54646+O43741+P54619+Q9UGJ0+Q9Y478+Q13131+Q9UGI9)", "assay": "Inhibition of AMPK (unknown origin) at 250 nM by radioactive filter-binding assay", "assay_type": "protein-complex assay", "outline": "as §1"}, "[12]": {"biological_target": "Mitogen-activated protein kinase kinase kinase 11 (Homo sapiens) (UniProt Q16584)", "sequence (Q16584 whole entry, looked up)": "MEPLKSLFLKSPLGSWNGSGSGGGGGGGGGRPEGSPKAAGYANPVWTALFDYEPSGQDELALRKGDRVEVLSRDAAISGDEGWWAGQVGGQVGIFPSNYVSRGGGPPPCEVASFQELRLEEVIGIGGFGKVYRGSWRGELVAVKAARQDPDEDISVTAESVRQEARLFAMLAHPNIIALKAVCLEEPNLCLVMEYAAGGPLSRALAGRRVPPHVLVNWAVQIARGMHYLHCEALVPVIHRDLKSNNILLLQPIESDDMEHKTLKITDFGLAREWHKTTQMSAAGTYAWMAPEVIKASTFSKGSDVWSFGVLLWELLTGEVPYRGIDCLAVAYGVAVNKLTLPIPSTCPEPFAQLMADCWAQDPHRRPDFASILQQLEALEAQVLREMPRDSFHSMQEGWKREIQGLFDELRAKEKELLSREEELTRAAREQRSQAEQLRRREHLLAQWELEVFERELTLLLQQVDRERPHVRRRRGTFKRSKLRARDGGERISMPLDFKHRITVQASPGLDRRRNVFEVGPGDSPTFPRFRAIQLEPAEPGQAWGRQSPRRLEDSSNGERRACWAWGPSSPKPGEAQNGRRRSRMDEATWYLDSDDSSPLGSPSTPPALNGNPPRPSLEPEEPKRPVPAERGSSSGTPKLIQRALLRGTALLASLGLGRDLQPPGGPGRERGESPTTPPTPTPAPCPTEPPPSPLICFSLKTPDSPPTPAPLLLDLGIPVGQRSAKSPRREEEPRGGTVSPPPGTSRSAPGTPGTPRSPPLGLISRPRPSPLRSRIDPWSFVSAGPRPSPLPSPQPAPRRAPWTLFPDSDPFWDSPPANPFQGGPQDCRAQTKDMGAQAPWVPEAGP", "assay": "Inhibition of MLK3 (unknown origin) at 250 nM by radioactive filter-binding assay", "outline": "as §1"}, "[13]": {"biological_target": "Insulin-like growth factor 1 receptor (Homo sapiens) (UniProt P08069)", "sequence (P08069 31-736 limits assumed)": "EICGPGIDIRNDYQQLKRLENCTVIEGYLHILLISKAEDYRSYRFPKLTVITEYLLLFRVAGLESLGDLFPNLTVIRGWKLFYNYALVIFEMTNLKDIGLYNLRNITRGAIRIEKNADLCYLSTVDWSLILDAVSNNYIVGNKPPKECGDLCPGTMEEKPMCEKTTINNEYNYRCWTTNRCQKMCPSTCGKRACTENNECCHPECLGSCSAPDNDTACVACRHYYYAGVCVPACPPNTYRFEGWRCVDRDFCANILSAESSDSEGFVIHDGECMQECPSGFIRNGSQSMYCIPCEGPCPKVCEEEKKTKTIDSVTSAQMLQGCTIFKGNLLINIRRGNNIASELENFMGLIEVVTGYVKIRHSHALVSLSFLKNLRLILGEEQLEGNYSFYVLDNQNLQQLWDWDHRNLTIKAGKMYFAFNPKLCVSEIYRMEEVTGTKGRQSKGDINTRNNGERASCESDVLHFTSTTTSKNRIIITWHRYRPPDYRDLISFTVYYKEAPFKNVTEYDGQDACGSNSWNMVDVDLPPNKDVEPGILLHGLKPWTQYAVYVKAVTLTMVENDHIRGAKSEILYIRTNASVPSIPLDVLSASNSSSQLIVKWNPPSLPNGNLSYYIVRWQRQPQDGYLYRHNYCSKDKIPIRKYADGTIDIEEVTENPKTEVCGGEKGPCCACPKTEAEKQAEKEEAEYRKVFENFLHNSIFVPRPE", "sequence (P08069 741-1367 limits assumed)": "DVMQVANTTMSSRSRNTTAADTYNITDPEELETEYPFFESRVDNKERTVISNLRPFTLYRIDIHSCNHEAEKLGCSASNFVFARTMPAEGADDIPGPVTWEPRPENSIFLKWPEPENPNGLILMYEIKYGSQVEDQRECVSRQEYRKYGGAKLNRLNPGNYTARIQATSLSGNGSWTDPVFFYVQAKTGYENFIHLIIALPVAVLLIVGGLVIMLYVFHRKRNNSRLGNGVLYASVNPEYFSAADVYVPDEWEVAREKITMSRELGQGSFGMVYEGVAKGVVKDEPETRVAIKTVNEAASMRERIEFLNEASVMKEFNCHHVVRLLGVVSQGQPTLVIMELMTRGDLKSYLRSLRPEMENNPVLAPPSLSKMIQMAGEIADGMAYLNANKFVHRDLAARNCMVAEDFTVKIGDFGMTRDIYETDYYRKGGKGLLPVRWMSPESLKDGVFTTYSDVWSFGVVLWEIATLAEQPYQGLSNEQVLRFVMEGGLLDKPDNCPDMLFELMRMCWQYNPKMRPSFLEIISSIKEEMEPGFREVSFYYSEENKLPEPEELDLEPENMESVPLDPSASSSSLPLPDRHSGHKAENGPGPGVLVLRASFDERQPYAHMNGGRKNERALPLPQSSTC", "assay": "Inhibition of IGF1R (unknown origin) at 250 nM by radioactive filter-binding assay", "outline": "as §1"}, "[14]": {"biological_target": "Receptor-interacting serine/threonine-protein kinase 2 (Homo sapiens) (UniProt O43353)", "assay": "Inhibition of RIPK2 (unknown origin) at 250 nM by radioactive filter-binding assay", "outline": "as §1"}, "[15]": {"biological_target": "Mitogen-activated protein kinase kinase kinase 7 (Homo sapiens) (UniProt O43318)", "assay": "Inhibition of TAK1 (unknown origin) at 250 nM by radioactive filter-binding assay", "outline": "as §1"}, "[16]": {"biological_target": "Dual specificity tyrosine-phosphorylation-regulated kinase 1A (Homo sapiens) (UniProt Q13627)", "assay": "Inhibition of DYRK1A (unknown origin) at 250 nM by radioactive filter-binding assay", "outline": "as §1"}, "[17]": {"biological_target": "Tyrosine-protein kinase SYK (Homo sapiens) (UniProt P43405)", "assay": "Inhibition of SYK (unknown origin) at 250 nM by radioactive filter-binding assay", "outline": "as §1"}, "[18]": {"biological_target": "Ribosomal protein S6 kinase alpha-1 (Homo sapiens) (UniProt Q15418)", "assay": "Inhibition of RSK1 (unknown origin) at 250 nM by radioactive filter-binding assay", "outline": "as §1"}, "[19]": {"biological_target": "Serine/threonine-protein kinase Chk2 (Homo sapiens) (UniProt O96017)", "assay": "Inhibition of CHK2 (unknown origin) at 250 nM by radioactive filter-binding assay", "outline": "as §1"}, "[20]": {"biological_target": "Glycogen synthase kinase-3 beta (Homo sapiens) (UniProt P49841)", "sequence (P49841 whole entry, looked up)": "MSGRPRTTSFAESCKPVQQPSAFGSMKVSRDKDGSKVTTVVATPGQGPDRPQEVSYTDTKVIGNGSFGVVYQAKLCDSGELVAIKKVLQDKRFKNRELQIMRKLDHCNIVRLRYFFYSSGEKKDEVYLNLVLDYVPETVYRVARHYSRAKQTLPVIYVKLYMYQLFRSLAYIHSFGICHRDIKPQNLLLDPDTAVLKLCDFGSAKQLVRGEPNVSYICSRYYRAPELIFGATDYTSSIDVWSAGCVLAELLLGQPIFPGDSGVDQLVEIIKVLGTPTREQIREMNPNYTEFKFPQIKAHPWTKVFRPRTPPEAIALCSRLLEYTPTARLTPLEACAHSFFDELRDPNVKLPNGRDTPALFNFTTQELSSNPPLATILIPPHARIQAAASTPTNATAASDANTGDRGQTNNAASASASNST", "assay": "Inhibition of GSK3beta (unknown origin) at 250 nM by radioactive filter-binding assay", "outline": "as §1"}, "[21]": {"biological_target": "Serine/threonine-protein kinase PAK 4 (Homo sapiens) (UniProt O96013)", "assay": "Inhibition of PAK4 (unknown origin) at 250 nM by radioactive filter-binding assay", "outline": "as §1"}},
  "note": "Active and inactive are the calls of the source. The rule behind the calls is not given here.",
  "data": [
    {"smiles": "NCCCNc1nc(Nc2cccc(NC(=O)N3CCCC3)c2)ncc1I", "values": [
      {"measurement": "inhibition", "setting": "[1]", "value": "> 80", "unit": "%"},
      {"measurement": "inhibition", "setting": "[2]", "value": "> 80", "unit": "%"},
      {"measurement": "Activity", "setting": "HeLa", "value": "Active"},
      {"measurement": "inhibition", "setting": "[3]", "value": "> 80", "unit": "%"},
      {"measurement": "inhibition", "setting": "[4]", "value": "> 80", "unit": "%"},
      {"measurement": "IC50", "setting": "[5]", "value": 0.12, "unit": "µM"},
      {"measurement": "inhibition", "setting": "[6]", "value": "> 80", "unit": "%"},
      {"measurement": "inhibition", "setting": "[7]", "value": "> 80", "unit": "%"}
    ]},
    {"smiles": "c1ccc2c(Nc3cc(C4CCC4)[nH]n3)nc(Nc3ccc4[nH]cnc4c3)nc2c1", "values": [
      {"measurement": "inhibition", "setting": "[8]", "value": "> 80", "unit": "%"},
      {"measurement": "inhibition", "setting": "[9]", "value": "> 80", "unit": "%"},
      {"measurement": "inhibition", "setting": "[10]", "value": "> 80", "unit": "%"},
      {"measurement": "inhibition", "setting": "[11]", "value": "> 80", "unit": "%"},
      {"measurement": "inhibition", "setting": "[12]", "value": "> 80", "unit": "%"},
      {"measurement": "inhibition", "setting": "[13]", "value": "> 80", "unit": "%"},
      {"measurement": "inhibition", "setting": "[14]", "value": "> 80", "unit": "%"},
      {"measurement": "inhibition", "setting": "[15]", "value": "> 80", "unit": "%"},
      {"measurement": "inhibition", "setting": "[16]", "value": "> 80", "unit": "%"},
      {"measurement": "inhibition", "setting": "[17]", "value": "> 80", "unit": "%"},
      {"measurement": "inhibition", "setting": "[18]", "value": "> 80", "unit": "%"},
      {"measurement": "inhibition", "setting": "[19]", "value": "> 80", "unit": "%"},
      {"measurement": "inhibition", "setting": "[20]", "value": "> 80", "unit": "%"},
      {"measurement": "inhibition", "setting": "[21]", "value": "> 80", "unit": "%"}
    ]}
  ]
}
